Data: ChEMBL document CHEMBL2163220 (J Med Chem, 2012)
Calls of active or inactive are those of the source. The calls are words filed in the database; no cut-off is given here.

Test system: T1, Androgen receptor (Homo sapiens), P10275 [W742C]
T1 sequence (whole entry): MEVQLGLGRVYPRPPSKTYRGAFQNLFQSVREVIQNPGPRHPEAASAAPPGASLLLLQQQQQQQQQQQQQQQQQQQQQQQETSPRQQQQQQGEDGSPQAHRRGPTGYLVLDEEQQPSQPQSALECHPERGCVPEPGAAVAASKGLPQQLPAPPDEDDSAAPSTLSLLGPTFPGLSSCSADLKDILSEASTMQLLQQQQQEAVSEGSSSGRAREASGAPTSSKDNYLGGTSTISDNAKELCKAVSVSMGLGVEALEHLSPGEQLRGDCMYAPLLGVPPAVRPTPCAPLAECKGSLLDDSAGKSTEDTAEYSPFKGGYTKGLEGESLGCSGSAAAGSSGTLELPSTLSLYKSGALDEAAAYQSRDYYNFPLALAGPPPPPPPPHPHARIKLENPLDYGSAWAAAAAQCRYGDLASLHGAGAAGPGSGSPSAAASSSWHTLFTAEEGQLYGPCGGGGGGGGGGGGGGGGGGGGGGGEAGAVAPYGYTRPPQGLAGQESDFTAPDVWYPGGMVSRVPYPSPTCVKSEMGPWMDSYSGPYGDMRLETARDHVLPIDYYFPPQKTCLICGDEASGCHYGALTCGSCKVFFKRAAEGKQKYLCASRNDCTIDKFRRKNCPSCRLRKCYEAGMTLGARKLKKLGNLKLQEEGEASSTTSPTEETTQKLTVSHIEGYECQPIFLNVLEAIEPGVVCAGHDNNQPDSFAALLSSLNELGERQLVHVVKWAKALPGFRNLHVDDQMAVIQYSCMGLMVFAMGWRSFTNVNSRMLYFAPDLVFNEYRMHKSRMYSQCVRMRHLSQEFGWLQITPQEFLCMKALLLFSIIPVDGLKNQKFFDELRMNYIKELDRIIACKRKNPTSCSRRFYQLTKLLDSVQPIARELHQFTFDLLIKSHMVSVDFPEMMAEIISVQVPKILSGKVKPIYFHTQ
Test: Antagonist activity at androgen receptor W741C mutant expressed in human PC3 cells assessed as reduction in DHT-induced receptor transactivation at 0.1 to 1 uM by luciferase reporter gene assay
Type: functional, cell-based
Conditions: PC-3
In short: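 Full-length wild-type or mutant AR plasmid transiently transfected into PC-3 cells with MMTV-luc and Renilla luciferase reporters. Cells treated with DMSO vehicle or compound at 0.1 and 1 μM, alone or with 0.1 nM DHT. Luciferase read as relative luciferase units. Run in triplicate.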

Activity: Active
Compound: Cc1coc2c1C(=O)C(=O)c1c-2ccc2c1CCCC2(C)C [TANSHINONE IIA]
